Results reported in ChEMBL document CHEMBL1154940, “Design, synthesis and biological evaluation of estradiol-chlorambucil hybrids as anticancer agents” (Bioorg Med Chem Lett, 2010).
The source made the active and inactive calls. The calls are words filed in the database; no cut-off is given here.

Columns and labels:
Type in all cases: functional, cell-based
MDA-MB-468 = assay: Anticancer activity against human MDA-MB-468 cells assessed as cell survival after 72 hrs by MTT assay
In short: (§1)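 Estrogen receptor-negative human breast cancer lines, tested by MTT cytotoxicity assay with chlorambucil as positive control.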

MCF7 = assay: Anticancer activity against human MCF7 cells assessed as cell survival after 72 hrs by MTT assay
In short: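 Estrogen receptor-positive human breast cancer line, tested by MTT cytotoxicity assay with chlorambucil as positive control.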

MDA-MB-436 = assay: (§2) Anticancer activity against human MDA-MB-436 cells assessed as cell survival after 72 hrs by MTT assay
In short: (§3)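 Estrogen receptor-negative human breast cancer line, exposed to a range of concentrations for 72 h. MTT read-out is expressed as percent cell survival, with chlorambucil as positive control.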

MDA-MB-231 = assay: Anticancer activity against human MDA-MB-231 cells assessed as cell survival after 72 hrs by MTT assay; in short: as §1
[1] = as §2; conditions: MDA-MB-436, 72 h; in short: as §3

For `C[C@]12CC[C@@H]3c4ccc(O)cc4CC[C@H]3[C@@H]1C[C@@](CO)(CCCCCCCCNC(=O)CCCc1ccc(N(CCCl)CCCl)cc1)[C@@H]2O`, the Activity (MDA-MB-468) was “Active”, the Activity (MCF7) was “Active” and the Activity (MDA-MB-436) was “Active”. For the same compound, the Activity (MDA-MB-231) was “Active”.
For `COC(=O)[C@@]1(CCCCCCNC(=O)CCCc2ccc(N(CCCl)CCCl)cc2)C[C@H]2[C@@H]3CCc4cc(O)ccc4[C@H]3CC[C@]2(C)[C@H]1O`, the Activity (MDA-MB-468) was “inactive”, the Activity (MCF7) was “inactive” and the Activity (MDA-MB-231) was “Active”.
In the case of `C[C@]12CC[C@@H]3c4ccc(O)cc4CC[C@H]3[C@@H]1C[C@@](CO)(CCCCNC(=O)CCCc1ccc(N(CCCl)CCCl)cc1)[C@@H]2O`, the Activity (MDA-MB-468) is reported as “Active”, the Activity (MCF7) is reported as “Active” and the IC50 [1] is reported as 40 µM. The Activity (MDA-MB-231) was “Active”.
For `O=C(O)CCCc1ccc(N(CCCl)CCCl)cc1` [CHLORAMBUCIL], the Activity (MDA-MB-468) was “Active”, the Activity (MCF7) was “Active” and the IC50 [1] was over 160 µM. For the same compound, the IC50 (MDA-MB-231; MDA-MB-231, 72 h) was over 130 µM.
For `C[C@]12CC[C@@H]3c4ccc(O)cc4CC[C@H]3[C@@H]1C[C@@](CO)(CCCCCCNC(=O)CCCc1ccc(N(CCCl)CCCl)cc1)[C@@H]2O`, the Activity (MDA-MB-468) was “Active”, the Activity (MCF7) was “Active” and the Activity (MDA-MB-436) was “Active”. The Activity (MDA-MB-231) was “Active”.
